A short description of data set [1]: WHO-TDR: Cytotoxicity. Type of data set: toxicity, cell-based. Conditions: human, MRC5 cells.
The test system of another data set is Plasmodium falciparum K1. The experiment in a line: WHO-TDR: Malaria. Type of data set: functional, organism-based, Homo sapiens. Conditions: Erythrocyte. An outline of the steps:
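Life Chemicals supplied the diverse library of 10,000 compounds, which had been filtered for drug-likeness and reactive groups. Each was screened against the K1 strain of Plasmodium falciparum at its intra-erythrocytic stage in human red blood cells, using previously published standard procedures and a reference drug as positive control. The table reports IC50 for antiplasmodial potency.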

A further data set relates to Trypanosoma cruzi. The experiment in a line: WHO-TDR: Chagas disease. Conditions: MRC5. Type of data set: functional, organism-based, Homo sapiens. An outline of the steps:
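Whole-organism screen of a 10,000-compound diverse library from Life Chemicals, filtered for drug-likeness and reactive groups, against intracellular amastigotes of Trypanosoma cruzi Tulahuen CL2 beta-galactosidase strain grown in MRC-5SV2 human lung fibroblast host cells. The assay followed previously published standard procedures, with a reference drug as positive control. Antiparasitic potency is reported as IC50.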

The test system of data set [2] is Trypanosoma brucei brucei. The experiment in a line: WHO-TDR: Human African Trypanosomiasis (HAT). Type of data set: functional, organism-based. Conditions: Squib-427. In outline: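 Following previously published standard procedures, with reference drugs as positive controls, a whole-organism assay was run against bloodstream-form Trypanosoma brucei, Squib 427 strain. The compounds, 10,000 in all, came from a diverse Life Chemicals library filtered for drug-likeness and reactive groups. Reported values are IC50 for antiparasitic potency.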

The subject of the next data set is Leishmania infantum. Description: WHO-TDR: Leishmaniasis. Type of data set: functional, organism-based, Mus musculus. Conditions: Macrophage. In outline: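 IC50 values describe antiparasitic potency in this whole-organism screen. Leishmania infantum MHOM/MA(BE)/67 amastigotes were tested inside murine peritoneal macrophages against a 10,000-compound diverse Life Chemicals library. A reference drug served as positive control.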

For the next data set, the system named is Schistosoma mansoni. Description: WHO-TDR: Schistosomiasis. Set-up: concentration or dose not given beside the values. It counts as functional. In outline:
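In this whole-organism assay, larval and/or adult worms of Schistosoma mansoni (Puerto Rican strain) were exposed to compounds from a diverse Life Chemicals library of 10,000 members. A reference drug served as positive control. Activity is stated as percent inhibition and IC50.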

A further data set relates to Onchocerca ochengi. The experiment in a line: WHO-TDR: Onchocerciasis. It counts as functional. On the set-up: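 at 12.5 µM on microfilariae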. In outline: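 Microfilariae of Onchocerca ochengi or Onchocerca lienalis, animal pathogens standing in for the human parasite, were exposed to compounds in a whole-organism screen. The compounds came from a 10,000-compound diverse Life Chemicals library filtered for drug-likeness and reactive groups. Results are expressed as percent inhibition and IC50.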

The test system of the next data set is Brugia malayi. Description: WHO-TDR: Lymphatic Filariasis. It counts as functional. Set-up: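 tested at 10 µM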. In outline:
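In a whole-organism assay, Brugia malayi microfilariae were screened against a diverse Life Chemicals library that had been filtered for drug-likeness and reactive groups. That library comprised 10,000 compounds. Activity is expressed as percent inhibition and as IC50.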

Converted amounts (≈) assume the structure as drawn.

This is an account of results in ChEMBL document CHEMBL2093137, “WHO-TDR NTD Screening”.

Consider `CCOC(=O)N1CCc2nc(NC(=O)CCCS(=O)(=O)c3ccc(F)cc3)sc2C1`, for which the IC50 was over 13.7 µg/mL in data set [1]; 6.65 µg/mL (≈ 14.6 µM) in the data set with Plasmodium falciparum K1; over 13.7 µg/mL in the data set with Trypanosoma cruzi; over 13.7 µg/mL in data set [2]; over 13.7 µg/mL with Leishmania infantum. For the same molecule, the “% Inhibition” value turned out to be 0% in the data set with Schistosoma mansoni, 100% in the data set on Onchocerca ochengi and 0% in the data set on Brugia malayi.

For `Cc1cc(C)cc(NC(=O)NCCNc2ccc(Nc3ccccn3)nn2)c1`, the IC50 is over 11.3 µg/mL in data set [1]; over 11.3 µg/mL with Plasmodium falciparum K1; over 11.3 µg/mL in the data set with Trypanosoma cruzi; over 11.3 µg/mL in data set [2]; 0.367 µg/mL (≈ 0.972 µM) in the data set with Leishmania infantum. Also, the “% Inhibition” value came to 0% with Schistosoma mansoni, 100% with Onchocerca ochengi and 0% in the data set on Brugia malayi.

As to `COc1ccc2nc(-c3ccc(F)c(NC(=O)Cc4ccccc4)c3)cn2n1`, the IC50 was over 11.3 µg/mL in data set [1]; over 11.3 µg/mL with Plasmodium falciparum K1; over 11.3 µg/mL in the data set with Trypanosoma cruzi; over 11.3 µg/mL in data set [2]; 0.366 µg/mL (≈ 0.972 µM) in the data set with Leishmania infantum. The results for the “% Inhibition” value in the data set on Schistosoma mansoni, in the data set with Onchocerca ochengi and in the data set on Brugia malayi were 25%, 0% and 0%, respectively.

`COc1cccc(C(=O)N2CCN(c3ccc(-c4ccccn4)nn3)CC2)c1OC`: the IC50 in data set [1] was 5.68 µg/mL (≈ 14 µM); with Plasmodium falciparum K1, 0.548 µg/mL (≈ 1.35 µM); in the data set on Trypanosoma cruzi it was 0.421 µg/mL (≈ 1.04 µM); in data set [2] it was 3.85 µg/mL (≈ 9.49 µM); in the data set with Leishmania infantum it was 1.81 µg/mL (≈ 4.46 µM). Moreover, the “% Inhibition” value in the data set with Schistosoma mansoni is recorded as 33.3%; in the data set with Onchocerca ochengi, 100%; in the data set on Brugia malayi it was 33.33%.

Regarding `CS(=O)(=O)N1CCCCC1C(=O)Nc1nc2c(Cl)c(Cl)ccc2s1` (configuration not stated), the IC50 (in data set [1]; with Plasmodium falciparum K1; in the data set on Trypanosoma cruzi; in data set [2]; with Leishmania infantum) was over 12.2 µg/mL each time. Besides, the “% Inhibition” value in the data set on Schistosoma mansoni is 0%; in the data set on Onchocerca ochengi it was 100%; in the data set on Brugia malayi it was 0%.

Consider `CCn1ccnc1N1CCN(C(=O)c2cccc(OC)c2OC)CC1`, for which the IC50 was over 11.4 µg/mL in data set [1]; over 11.4 µg/mL in the data set on Plasmodium falciparum K1; over 11.4 µg/mL with Trypanosoma cruzi; over 11.4 µg/mL in data set [2]; 0.37 µg/mL (≈ 1.07 µM) in the data set on Leishmania infantum. Further, the “% Inhibition” value in the data set with Schistosoma mansoni is on record as 8.3%; in the data set with Onchocerca ochengi, 0%; with Brugia malayi it was 0%.

Regarding `CS(=O)(=O)N1CCCC1C(=O)Nc1nc(-c2ccc(Cl)s2)cs1` (configuration not stated), the IC50 in data set [1] is over 11.8 µg/mL; in the data set on Plasmodium falciparum K1, 3.6 µg/mL (≈ 9.18 µM); with Trypanosoma cruzi, over 11.8 µg/mL; in data set [2], over 11.8 µg/mL; in the data set with Leishmania infantum it was over 11.8 µg/mL. The figures for the “% Inhibition” value in the data set on Schistosoma mansoni, in the data set with Onchocerca ochengi and in the data set with Brugia malayi were 0%, 100% and 0%, respectively.

In the case of `O=S(=O)(c1cccc(F)c1)N1CCN(c2ccc(Nc3cccnc3)nn2)CC1`, the IC50 is 0.937 µg/mL (≈ 2.26 µM) in data set [1]; 5.44 µg/mL (≈ 13.1 µM) with Plasmodium falciparum K1; over 12.4 µg/mL in the data set on Trypanosoma cruzi; over 12.4 µg/mL in data set [2]; 0.403 µg/mL (≈ 0.972 µM) in the data set on Leishmania infantum. Further, the “% Inhibition” value with Schistosoma mansoni, in the data set with Onchocerca ochengi and in the data set on Brugia malayi was 0% each time.

In the case of `O=C(NCCNc1ccc(Nc2ccccn2)nn1)Nc1ccc(F)cc1`, the IC50 in data set [1] is over 11 µg/mL; in the data set with Plasmodium falciparum K1, over 11 µg/mL; in the data set with Trypanosoma cruzi, over 11 µg/mL; in data set [2], 3.66 µg/mL (≈ 9.95 µM); in the data set with Leishmania infantum, over 11 µg/mL. The entries for the “% Inhibition” value with Schistosoma mansoni, in the data set with Onchocerca ochengi and in the data set with Brugia malayi were 0%, 100% and 0%, respectively.

On to `CN(C1CC1)S(=O)(=O)c1ccc(C(=O)Nc2nnc(-c3ccc(Br)s3)o2)cc1`, for which the IC50 in data set [1] is 3.91 µg/mL (≈ 8.09 µM); in the data set on Plasmodium falciparum K1, over 14.5 µg/mL; in the data set with Trypanosoma cruzi it was 4.76 µg/mL (≈ 9.85 µM); in data set [2], 4.75 µg/mL (≈ 9.83 µM); in the data set with Leishmania infantum, 4.69 µg/mL (≈ 9.71 µM). Besides, the “% Inhibition” value is reported as 0% in the data set with Schistosoma mansoni, 100% in the data set with Onchocerca ochengi and 0% in the data set on Brugia malayi.

In the case of `CCc1nnc(NS(=O)(=O)c2ccc(NC(=O)c3ccc(S(=O)(=O)N4CCCCC4C)cc3)cc2)s1` (configuration not stated), the IC50 in data set [1] is over 16.5 µg/mL; in the data set with Plasmodium falciparum K1, 13.4 µg/mL (≈ 24.4 µM); with Trypanosoma cruzi it was over 16.5 µg/mL; in data set [2], 5.34 µg/mL (≈ 9.71 µM); in the data set on Leishmania infantum, over 16.5 µg/mL. Also, the “% Inhibition” value in the data set on Schistosoma mansoni worked out at 0%; in the data set on Onchocerca ochengi it was 100%; in the data set with Brugia malayi it was 0%.

As for `CCOC(=O)c1sc(NC(=O)C2CCCCN2S(C)(=O)=O)cc1C` (configuration not stated), the IC50 was over 11.2 µg/mL in data set [1]; over 11.2 µg/mL in the data set with Plasmodium falciparum K1; 3.69 µg/mL (≈ 9.86 µM) in the data set on Trypanosoma cruzi; 3.82 µg/mL (≈ 10.2 µM) in data set [2]; over 11.2 µg/mL with Leishmania infantum. For the same molecule, the “% Inhibition” value with Schistosoma mansoni came to 0%; with Onchocerca ochengi it was 100%; in the data set on Brugia malayi it was 0%.

Consider `CC(CC(=O)N1CCC(Cc2ccccc2)CC1)CC1=Nc2ccccc2S(=O)(=O)N1` (configuration not stated), for which the IC50 is over 13.2 µg/mL in data set [1]; over 13.2 µg/mL with Plasmodium falciparum K1; 6.58 µg/mL (≈ 15 µM) in the data set on Trypanosoma cruzi; over 13.2 µg/mL in data set [2]; over 13.2 µg/mL in the data set on Leishmania infantum. In addition, the “% Inhibition” value was 0% in the data set with Schistosoma mansoni, 100% with Onchocerca ochengi and 0% in the data set on Brugia malayi.

Regarding `O=C(Nc1ccc2c(c1)N(C(=O)C1CCCO1)CC2)c1ccco1` (configuration not stated), the IC50 in data set [1] was over 9.79 µg/mL; in the data set with Plasmodium falciparum K1, over 9.79 µg/mL; with Trypanosoma cruzi, over 9.79 µg/mL; in data set [2], over 9.79 µg/mL; in the data set with Leishmania infantum, 0.317 µg/mL (≈ 0.971 µM). Besides, the “% Inhibition” value in the data set on Schistosoma mansoni, with Onchocerca ochengi and in the data set with Brugia malayi was 0% each time.

For the molecule `O=S(=O)(c1cccnc1)N1CCN(c2ccc(-c3cccs3)nn2)CC1`, the IC50 in data set [1] was over 11.6 µg/mL; in the data set on Plasmodium falciparum K1 it was over 11.6 µg/mL; with Trypanosoma cruzi it was over 11.6 µg/mL; in data set [2] it was over 11.6 µg/mL; in the data set with Leishmania infantum, 0.376 µg/mL (≈ 0.97 µM). Moreover, the “% Inhibition” value in the data set on Schistosoma mansoni stood at 0%; with Onchocerca ochengi, 0%; in the data set with Brugia malayi, 50%.

As to `O=C(CN1CCN(c2nccn2-c2cccc(Cl)c2)CC1)N1CCc2ccccc21`, the 50% inhibitory concentration (IC50) in data set [1] was determined as 14.2 µg/mL (≈ 33.6 µM); with Plasmodium falciparum K1, 7.54 µg/mL (≈ 17.9 µM); in the data set on Trypanosoma cruzi it was 5.05 µg/mL (≈ 12 µM); in data set [2], 4.69 µg/mL (≈ 11.1 µM); in the data set on Leishmania infantum it was 0.481 µg/mL (≈ 1.14 µM). Moreover, the “% Inhibition” value in the data set on Schistosoma mansoni is listed as 0%; in the data set on Onchocerca ochengi it was 75%; in the data set on Brugia malayi it was 0%.

`O=C(c1ccc(F)cc1F)N1CCN(c2ccc(-c3cccnc3)nn2)CC1`: the IC50 in data set [1] was over 11.4 µg/mL; with Plasmodium falciparum K1, over 11.4 µg/mL; with Trypanosoma cruzi, over 11.4 µg/mL; in data set [2] it was over 11.4 µg/mL; in the data set on Leishmania infantum, 0.37 µg/mL (≈ 0.97 µM). The “% Inhibition” value stood at 0% in the data set with Schistosoma mansoni, 0% with Onchocerca ochengi and 33.33% in the data set on Brugia malayi.

As for `O=C(Nc1nnc(Cc2cccs2)o1)c1cc(Cl)sc1Cl`, the IC50 was 0.967 µg/mL (≈ 2.68 µM) in data set [1]; over 10.8 µg/mL in the data set on Plasmodium falciparum K1; 0.632 µg/mL (≈ 1.75 µM) in the data set on Trypanosoma cruzi; 0.342 µg/mL (≈ 0.949 µM) in data set [2]; over 10.8 µg/mL in the data set on Leishmania infantum. Besides, the “% Inhibition” value in the data set with Schistosoma mansoni, in the data set with Onchocerca ochengi and with Brugia malayi was 0% throughout.

For `O=c1ccc(-c2ccncc2)nn1CCCNS(=O)(=O)c1ccc2c(c1)CCCC2`, the IC50 in data set [1] is over 12.7 µg/mL; in the data set with Plasmodium falciparum K1, over 12.7 µg/mL; in the data set with Trypanosoma cruzi, 4.77 µg/mL (≈ 11.2 µM); in data set [2], over 12.7 µg/mL; in the data set with Leishmania infantum, over 12.7 µg/mL. For the same molecule, the results for the “% Inhibition” value in the data set on Schistosoma mansoni, in the data set with Onchocerca ochengi and in the data set with Brugia malayi were 0%, 100% and 0%, respectively.

By IC50 is commonly meant the concentration that gives 50% inhibition. Broadly, the % Inhibition is the relative decrease from the control value, in per cent.
